Assay [1] addresses Cannabinoid receptor 1 (Rattus norvegicus) (UniProt P20272). The assay can be described thus: Agonist activity against rat CB1 receptor expressed in superior cervical ganglion neurons assessed as increase in calcium ion current at 1 uM relative to control. The format is functional, tissue-based. The gist of the method: (§1)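 Rat SCG neurons nuclear-injected with N-terminally HA-tagged rat CB1 cDNA (100 ng/µL) plus EGFP marker plasmid, incubated overnight. Whole-cell voltage-clamp at 24-26 °C. Ca²⁺ current measured 10 ms into step to +5 mV, preceded by 50 ms prepulse to +80 mV. Test drug superfused alone, diluted from 10 mM DMSO stock. Current increase expressed as % of control amplitude; paired t-test.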

For assay [2] the target is unchanged. The assay can be described thus: Antagonist activity against rat CB1 receptor expressed in superior cervical ganglion neurons assessed as block of WIN-55212-2-elicited calcium ion current inhibition at 1 uM relative to control. The class given is functional, tissue-based. Also on record: scale not given: the % may be the effect or the level left. The method in brief:
(§2)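 SCG neurons from rat, nuclear-injected with HA-tagged rat CB1 cDNA, recorded after overnight incubation by whole-cell patch clamp at room temperature. Ca²⁺ currents isolated with TEA/TTX external solution and NMDG/EGTA pipette solution. WIN55,212-2 (1 µM) coapplied with test compound. Inhibition of Ca²⁺ current expressed as % of control amplitude, taken 10 ms after the step to +5 mV.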

Assay [3] addresses T1, Cannabinoid receptor 1 (Homo sapiens, UniProt P21554). The assay can be described thus: biochemical. The format is cell-based, HEK293.
In assay [4] the target is Cannabinoid receptor 1 (Rattus norvegicus) (UniProt P20272). Put plainly: Antagonist activity against rat CB1 receptor expressed in superior cervical ganglion neurons assessed as block of WIN-55212-2-elicited calcium ion current inhibition at 10 uM relative to control. The class given is functional, tissue-based. Also on record: scale not given: the % may be the effect or the level left. The method in brief: as §2

Assay [5] has the same target. Put plainly: Agonist activity against rat CB1 receptor expressed in superior cervical ganglion neurons assessed as increase in calcium ion current at 10 uM relative to control. The class given is functional, tissue-based. The gist of the method: as §1
Assay [6] addresses T1, Cannabinoid receptor 1. Put plainly: biochemical. The class given is cell-based, HEK293. This is another data set of the same source.
Assay [7] deals with T1, Cannabinoid receptor 1. Put plainly: biochemical. The class given is cell-based, HEK293. This is another data set of the same source.

The results in this text go back to ChEMBL document CHEMBL1137381, “Biarylpyrazole inverse agonists at the cannabinoid CB1 receptor: importance of the C-3 carboxamide oxygen/lysine3.28(192) interaction” (J Med Chem, 2006).

Each structure is given as a SMILES string.

Chain of Cannabinoid receptor 1 (Rattus norvegicus) (P20272 whole entry, the tested form may be a part): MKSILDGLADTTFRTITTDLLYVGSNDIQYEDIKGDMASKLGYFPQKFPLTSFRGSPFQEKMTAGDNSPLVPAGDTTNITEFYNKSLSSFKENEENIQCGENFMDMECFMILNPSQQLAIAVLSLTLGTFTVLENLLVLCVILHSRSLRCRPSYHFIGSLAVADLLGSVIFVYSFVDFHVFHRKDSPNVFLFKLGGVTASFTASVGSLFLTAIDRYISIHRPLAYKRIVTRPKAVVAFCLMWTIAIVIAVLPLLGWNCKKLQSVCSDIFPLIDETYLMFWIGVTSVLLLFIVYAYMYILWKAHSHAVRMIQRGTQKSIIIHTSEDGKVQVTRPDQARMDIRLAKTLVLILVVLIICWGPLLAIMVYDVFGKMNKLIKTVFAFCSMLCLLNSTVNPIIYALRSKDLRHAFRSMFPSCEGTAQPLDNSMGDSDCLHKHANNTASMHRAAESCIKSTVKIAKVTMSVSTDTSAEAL
T1 sequence (P21554 whole entry): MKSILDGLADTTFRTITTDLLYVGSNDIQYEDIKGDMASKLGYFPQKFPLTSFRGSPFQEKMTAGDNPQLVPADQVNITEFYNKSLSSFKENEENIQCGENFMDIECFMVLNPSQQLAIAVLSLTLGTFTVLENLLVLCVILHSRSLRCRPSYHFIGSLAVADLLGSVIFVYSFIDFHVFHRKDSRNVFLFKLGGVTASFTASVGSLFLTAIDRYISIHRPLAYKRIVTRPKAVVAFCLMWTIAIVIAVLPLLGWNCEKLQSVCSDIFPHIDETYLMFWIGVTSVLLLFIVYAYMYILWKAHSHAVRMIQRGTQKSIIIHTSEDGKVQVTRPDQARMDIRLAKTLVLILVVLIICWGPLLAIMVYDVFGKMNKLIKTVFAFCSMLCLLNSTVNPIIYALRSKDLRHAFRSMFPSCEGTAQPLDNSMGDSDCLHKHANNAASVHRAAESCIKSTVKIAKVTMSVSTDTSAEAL

In the case of `Cc1c(C(=O)NN2CCCCC2)nn(-c2ccc(Cl)cc2Cl)c1-c1ccc(Cl)cc1`, the Activity in assay [1] is 46.6%; in assay [2], -4.8%.

Take `Cc1c(C(=O)N(C)C2CCCCC2)nn(-c2ccc(Cl)cc2Cl)c1-c1ccc(Cl)cc1`: the Ki – broadly, the equilibrium dissociation constant of an inhibitor or competing ligand from its target – turned out to be 107 nM at Cannabinoid receptor 1 [3], 30 nM at Cannabinoid receptor 1 [6] and 54 nM at Cannabinoid receptor 1 [7]. Also, the Activity was -7% in assay [4], 23.9% in assay [5], 26.1% in assay [1] and -4.5% in assay [2].

`Cc1c(C(=O)NC2CCCCC2)nn(-c2ccc(Cl)cc2Cl)c1-c1ccc(Cl)cc1`: the values for the Ki on Cannabinoid receptor 1 [3], on Cannabinoid receptor 1 [6] and on Cannabinoid receptor 1 [7] were 3.7 nM, 1.8 nM and 5 nM, respectively. The results for the Activity in assay [1] and in assay [2] were 35.2% and -3.8%, respectively.

Consider `Cc1c(/C=C/C2CCCCC2)nn(-c2ccc(Cl)cc2Cl)c1-c1ccc(Cl)cc1`, for which the Ki came out at 60 nM at Cannabinoid receptor 1 [3], 31.3 nM at Cannabinoid receptor 1 [6] and 85 nM on Cannabinoid receptor 1 [7]. The Activity amounted to 8.6% in assay [1] and 28.1% in assay [2].

With `Cc1c(/C=N/N2CCCCC2)nn(-c2ccc(Cl)cc2Cl)c1-c1ccc(Cl)cc1`, the inhibitory constant (Ki) on Cannabinoid receptor 1 [3] worked out at 19 nM; at Cannabinoid receptor 1 [6], 17 nM; on Cannabinoid receptor 1 [7], 57 nM. Moreover, the Activity worked out at 11.5% in assay [1] and 2.6% in assay [2].

On to `Cc1c(C(=O)c2cccc3ccccc23)c2cccc3c2n1[C@H](CN1CCOCC1)CO3`, for which the Activity in assay [1] stood at 47.1%.

As to `Cc1c(/C=C/N2CCCCC2)nn(-c2ccc(Cl)cc2Cl)c1-c1ccc(Cl)cc1`, the Ki on Cannabinoid receptor 1 [3] is 223 nM; on Cannabinoid receptor 1 [6], 213 nM; on Cannabinoid receptor 1 [7], 258 nM. In addition, the Activity in assay [4] was 0.7%; in assay [5], 13.9%; in assay [1], 3.2%; in assay [2] it was -2.5%.
